Experimental data: the M2OR odorant receptor database

Target: T1, OR10J5 (Homo sapiens) (UniProt Q8NHC4)
T1 sequence (whole entry): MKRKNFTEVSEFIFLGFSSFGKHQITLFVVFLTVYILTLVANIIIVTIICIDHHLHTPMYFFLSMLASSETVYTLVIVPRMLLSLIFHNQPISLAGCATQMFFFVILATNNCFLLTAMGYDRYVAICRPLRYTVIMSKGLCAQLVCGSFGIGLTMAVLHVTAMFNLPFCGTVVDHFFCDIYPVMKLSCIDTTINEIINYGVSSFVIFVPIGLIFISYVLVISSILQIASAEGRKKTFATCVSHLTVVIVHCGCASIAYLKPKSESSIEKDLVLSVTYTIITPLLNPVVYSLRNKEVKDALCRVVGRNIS
Details: stereoisomer not certain
In short: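 Transient luciferase assays in mammalian cell lines were common, though methods varied by source. The values come from published papers and their supplementary material, with extra details from the original authors when needed. Responsive refers to a measured signal the original authors judged statistically different from baseline, and non-responsive (inactive) to the remainder.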
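Further: active if original authors judged signal statistically different from baseline.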

Q: For `CCCCCCO`, which “odorant receptor agonist call” value is on record?
A: inactive
